“And” between values parts separate entries of the source, which are not always exact repeats. Equal entries are not always repeated.

The target of experiment [1] is T1, recombinant BodoOBP10 (Bradysia odoriphaga, UniProt A0A2S0X9G4).
T1 sequence (A0A2S0X9G4 20-144): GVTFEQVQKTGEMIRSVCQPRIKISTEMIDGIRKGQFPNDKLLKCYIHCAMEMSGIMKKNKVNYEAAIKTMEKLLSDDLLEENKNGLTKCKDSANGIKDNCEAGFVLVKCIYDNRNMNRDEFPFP
The experiment can be described thus: Binding curve of the fluorescence reporter 1-NPN. In a few lines:
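Recombinant BodoOBP10 was expressed in E. coli BL21(DE3) from pBM30 with 0.5 mM IPTG for 12 h at 28°C. Inclusion bodies were solubilised in 50 mM Tris pH 6.8 with 0.2% Triton X-100 and 6 M guanidine HCl. Protein was Ni-affinity purified and the His tag removed by enterokinase. Protein stock was 2 µM in 20 mM Tris-HCl pH 7.4; 1-NPN stock was 1 mM in methanol. Ex 337 nm, em 350–500 nm, 10-nm slit; triplicate means.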

Experiment [2] concerns antennae of B. odoriphaga adult females. The experiment can be described thus: Electroantennogram. The settings on record: odorant at 10 μg/μL, adult females 12 h after emergence. Details: species or system Bradysia odoriphaga. In a few lines: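 30 nL of 6 μg/μL dsOBP10 or dsGFP was injected into one-day-old pupal abdomens; knockdown was checked by RT-qPCR in triplicate. Antennae of females 12 h post-emergence were detached, base on reference and tip on recording glass electrodes. Stimulus was 10 μl of a 10 μg/μL sulfur volatile on filter paper, pipetted after 10 s. Hexane control was given before and after. Ten replicates; one-way ANOVA with Tukey, means ± SE.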

The test system of experiment [3] is antennae of adult B. odoriphaga. The settings on record: ref Yang et al. 2019; cited from earlier work.
The next experiment concerns B. odoriphaga females. To be noted: ref Yang et al. 2019; cited from earlier work.
Experiment [4] deals with T1, recombinant BodoOBP10. The experiment can be described thus: Competitive fluorescence binding assay with 1-NPN as reporter. To be noted: competitive dissociation constant from IC50, 1-NPN reporter. In a few lines: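 Refolded, Ni-purified, tag-cleaved BodoOBP10 (2 µM stock, 20 mM Tris-HCl pH 7.4) was titrated with test compounds (1 mM methanol stocks) displacing the 1-NPN reporter. Ex 337 nm, em 350–500 nm. IC50 is the ligand concentration halving initial fluorescence. Ki = [IC50]/(1 + [1-NPN]/K1-NPN), using free 1-NPN and the protein/1-NPN dissociation constant. Triplicate means.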

A further experiment concerns male B. odoriphaga. The settings on record: ref Li et al. 2008; cited from earlier work.

One may read the Ki as a dissociation constant, usually derived from enzyme kinetics or from competition with a known ligand. On to `c1ccc(Nc2cccc3ccccc23)cc1` [1-NPN, N-phenyl-1-naphthylamine], for which the Ki at recombinant BodoOBP10 [1] amounted to 0.78 µM.
For `C=CCSSCC=C` [Diallyl disulfide], the “EAG response in dsOBP10-injected insects compared with control (dsGFP-injected)” value in experiment [2] was “significantly reduced”; in experiment [2] (listed as diallyl disulﬁde), “reduced”. In addition, the “EAG responses / antennal preference of B. odoriphaga adults” value in experiment [3] was “stimulate the EAG responses”. Besides, the female oviposition entry with B. odoriphaga females was “stimulate female oviposition”. In addition, the inhibitory constant (Ki) at recombinant BodoOBP10 [4] was 8.01 µM and < 10 µM.
As to `CCCCCCCCCCCCCCCCC` [n- Heptadecane, n-Heptadecane], in the experiment on male B. odoriphaga, the “behavioral responses in male B. odoriphaga” value is on record as “can lead to behavioral responses”. Besides, the Ki on recombinant BodoOBP10 [4] is greater than 50 µM.

The record behind these values is paper PMC9894006 (Journal of Insect Science, 2023).
